High-throughput results as filed in PubChem BioAssay.
SR-BI HDL uptake = inhibitors of SR-BI mediated HDL lipid uptake, primary screen, ldlA[mSR-BI] cells, fluorescence, single point; Scavenger receptor class B member 1 (Mus musculus), Q61009; ldlA[mSR-BI] CHO cells, DiI-HDL uptake fluorescence, 3 h; inhibition, % at 12.5 µM; actives 0.96% (n = 320,000); AID 488896, 2010;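 active = mean replicate inhibition of at least 70% and a set share of replicates each scoring 70 or more; inconclusive = meets just one of the two criteria; inactive = fails both criteria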
Target sequence (Q61009 whole entry, looked up): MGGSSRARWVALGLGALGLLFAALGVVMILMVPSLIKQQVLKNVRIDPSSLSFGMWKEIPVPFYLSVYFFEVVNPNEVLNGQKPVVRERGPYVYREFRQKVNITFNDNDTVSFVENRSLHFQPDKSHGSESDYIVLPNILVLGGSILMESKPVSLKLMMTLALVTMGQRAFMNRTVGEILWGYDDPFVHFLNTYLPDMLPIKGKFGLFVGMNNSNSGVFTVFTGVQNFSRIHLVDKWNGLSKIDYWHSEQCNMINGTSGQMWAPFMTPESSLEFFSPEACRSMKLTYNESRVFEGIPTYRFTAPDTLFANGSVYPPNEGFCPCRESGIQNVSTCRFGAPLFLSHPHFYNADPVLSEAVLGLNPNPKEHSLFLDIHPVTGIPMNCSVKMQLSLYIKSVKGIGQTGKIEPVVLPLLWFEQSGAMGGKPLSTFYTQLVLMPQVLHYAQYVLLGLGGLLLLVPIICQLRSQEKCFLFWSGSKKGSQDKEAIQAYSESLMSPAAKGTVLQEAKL
UBC13 polyUb = UBC13 polyubiquitin chain formation inhibitors, primary screen, biochemical, TR-FRET, uHTS; inhibition, % at 20 µM; actives 0.47% (n = 330,000); AID 485273, 2010; in the data active = inhibition above about 45%, passing the limit was not always enough; inconclusive = no clear call, values can overlap the other calls
Target sequence (P61088 whole entry, looked up): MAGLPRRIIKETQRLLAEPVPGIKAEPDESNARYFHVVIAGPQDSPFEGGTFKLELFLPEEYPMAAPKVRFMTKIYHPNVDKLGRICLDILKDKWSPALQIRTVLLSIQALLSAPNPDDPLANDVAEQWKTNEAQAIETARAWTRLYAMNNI
Neddyl block = inhibitors of cullin neddylation, primary screen, biochemical, TR-FRET, uHTS, NAE and Ubc12; NEDD8-conjugating enzyme Ubc12 (Homo sapiens) + NEDD8-activating enzyme E1 regulatory …; inhibition, % at 25 µM; actives 0.58% (n = 360,000); AID 651699, 2012; in the data active = inhibition above about 36%
SR-BI uptake up = activators of SR-BI mediated DiI-HDL uptake, primary screen, ldlA[mSR-BI] CHO cells, DiI fluorescence | AID 504775, 2011 | actives 0.096% (n = 320,000) | 3 h; 100 = double the neutral-control signal | activation, % at 12.5 µM;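 active = mean replicate activation of at least 60% and every replicate at or above 60%; inconclusive = mean or all-replicate condition met, but not both; inactive = mean below 60% and not all replicates reaching 60%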
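System: LDL receptor-deficient CHO ldlA cells overexpressing murine SR-BI | Timing: 3 h uptake period with compound, 37 °C | Medium: HEPES-buffered (25 mM, pH 7.4) F12 plus 0.5% BSA | Dosing: Single-point compound dose | Signal: Bottom-read fluorescence, 550/595 nm | Read-out: Retained DiI signal reflecting DiI-HDL uptake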
Casp3 UBC13 ctr = CASP3 inhibitor validation, counterassay for project on UBE2N polyubiquitination blockers, biochemical, one dose. shares compounds with UBC13 polyUb. Recombinant caspase-3, Caspase-Glo 3/7 luminescence, 60 min. inhibition, % at 20 µM. actives 4% (n = 1,400). AID 488856, 2010;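 active = mean inhibition across replicates above about 26%, limit read from the data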
UBC13 confirm = UBC13 polyubiquitination inhibitors, single-point retest, confirmation, biochemical, TR-FRET, single concentration; shares compounds with UBC13 polyUb; inhibition, % at 10 µM; actives 68% (n = 1,400); AID 488859, 2010; in the data active = inhibition above about 45%; inconclusive = no clear call, values can overlap the other calls
Each line names hits and unclear results; the compound was inactive in the other large screens (follow-up assays come after a bar, where shown). Only some compounds are listed: those with a hit (about 1.9% of all), similar ones and a draw of the others.

COC1OC2COC(c3ccccc3)OC2C(O)C1NC(=O)c1ccccc1 (stereo not given)	none (no result: UBC13 polyUb)
NC(=S)N=Nc1c(O)n(C2OC(=O)c3ccccc32)c2ccccc12 (stereo not given)	UBC13 polyUb 88.5 | Casp3 UBC13 ctr inactive | UBC13 confirm 104.2
COc1ccc(CCNC(=O)CSc2ncc(C(=O)Nc3ccccc3)c(=O)n2C)cc1	none
CCCCCCCNC(=O)C1(CC2CC(c3cccc(Br)c3)=NO2)CCN(C(=O)CCCCCBr)CC1 (stereo not given)	UBC13 polyUb 45.1 | Casp3 UBC13 ctr inactive | UBC13 confirm inactive
C#CCOCCOCCOCCNc1nc(N2CCN(C(=O)CCCCCCCCCCNC(=O)[C@H]([C@@H](C)CC)n3cc(CCCCCN)nn3)CC2)nc(N2CCN(C(=O)CCCCCCCCCCNC(=O)[C@H](CO)n3cc(CCCCCN)nn3)CC2)n1	UBC13 polyUb 120 | Casp3 UBC13 ctr inactive | UBC13 confirm 124
NC(=O)c1ccc(NC(=O)COC(=O)CCN2C(=O)c3ccccc3C2=O)cc1	none
COCCNC(=O)C(c1ccc(C)o1)N(C(=O)c1snc(C(N)=O)c1N)c1ccc(C)cc1 (stereo not given)	none
CN1CCN(c2ncnc3c2ncn3[C@H]2CN(Cc3ccc4c(c3)OCO4)C[C@@H](CO)O2)CC1	none (no result: SR-BI HDL uptake, UBC13 polyUb, SR-BI uptake up)
CC(OC(=O)c1ccc([N+](=O)[O-])s1)C(=O)NC1CCCCC1C (stereo not given)	none
COC(=O)c1c(NC(=O)COc2ccc(Cl)cc2)sc2c1CC(C)(C)NC2(C)C	none
CCOC(=O)c1c(C)c2c(n1C)CCC/C2=N\O	UBC13 polyUb 79 | Casp3 UBC13 ctr inactive | UBC13 confirm 94
CCN1CCC(N2CCN(c3ccccc3OC)CC2)CC1	none
CN(C)c1ccc(C(=O)Nc2cccc(S(=O)(=O)N3CCCC3)c2)cc1	none
CC1(C)Cc2c(sc(NC(=O)COc3ccc(Cl)cc3Cl)c2C(N)=O)C(C)(C)N1	UBC13 polyUb 73.8 | Casp3 UBC13 ctr inactive | UBC13 confirm 108.8
Cc1nn2c(nc(N3CCCCC3)c3ccccc32)c1C=O	none (not shown: Neddyl block)
COc1cc(C(=O)Nc2cccc(S(=O)(=O)N3CCCC3)c2)cc(OC)c1C	UBC13 polyUb 75 | Casp3 UBC13 ctr inactive | UBC13 confirm 70
CCC[C@@H](CNC)NC[C@H](Cc1ccccc1)NCCCCc1ccccc1	none
CC(C)(C)C1CCC(CN2C(Nc3ccccc3)=NC[C@@H]2Cc2ccccc2)CC1 (stereo not given in full)	UBC13 polyUb 72 | Casp3 UBC13 ctr inactive | UBC13 confirm 77
CCOC(=O)c1nn(-c2ccccc2)c(=O)cc1OCC(=O)Nc1ccccc1OCC	UBC13 polyUb 56.7 | Casp3 UBC13 ctr inactive | UBC13 confirm inconclusive
CCCCNc1c(-c2ccc(OC)c(SC3CCCCC3)c2)nc2cc(C)ccn12	UBC13 polyUb 49.9 (not shown: Neddyl block) | Casp3 UBC13 ctr inactive | UBC13 confirm inactive
CCOCCOC(=O)c1[nH]c2c(c1C)C(=O)CC(c1ccccc1)C2 (stereo not given)	none
CCCCNc1cc(C)nc(NCc2ccccc2)n1	UBC13 polyUb 48 | Casp3 UBC13 ctr inactive | UBC13 confirm 56
CCCCCCOc1ccc(/C(C)=N/NC2=NCCN2)cc1[N+](=O)[O-]	UBC13 polyUb 94 | Casp3 UBC13 ctr inactive | UBC13 confirm 98
CCCn1nc2cc(C(=O)NC3CCCc4ccccc43)ccc2c1OCC (stereo not given)	none (not shown: Neddyl block)
COc1ccc(NS(=O)(=O)c2cc([N+](=O)[O-])ccc2N/N=C\c2c(C)[nH]c3ccccc23)cc1	none
COc1cc(-c2nc(C(=O)NC3CCN(Cc4ccccc4)CC3)cc3c2[nH]c2ccccc23)cc(OC)c1OC	UBC13 polyUb 55.8 | Casp3 UBC13 ctr inactive | UBC13 confirm 48.9
COC(=O)c1c(-c2ccc(OC)cc2)oc2ccc(-c3ccc(OC)nc3)cc12	none
CCCCN1C(=N)N([C@@H](C)CN2CCC[C@H]2CN2C(N)=NC[C@H]2C(C)C)C[C@H]1[C@H](C)CC	none (no result: SR-BI HDL uptake, SR-BI uptake up)
NNC(=O)c1ccc(CN2C(=O)c3cccc4cccc2c34)cc1	UBC13 polyUb 95.5 | Casp3 UBC13 ctr inactive | UBC13 confirm 107.9
Cc1nn(-c2ccc(Cl)cc2)c(=O)c2ccccc12	none
CCCC1NC(=O)c2cccnc2-n2c1nc1ccc(C)cc1c2=O (stereo not given)	none (no result: SR-BI HDL uptake, UBC13 polyUb, SR-BI uptake up)
Cc1ccccc1C(=O)N1CCN(c2ccc(NC(=S)NC(=O)c3cccs3)cc2)CC1	UBC13 polyUb 86.5 (no result: SR-BI HDL uptake, SR-BI uptake up) | Casp3 UBC13 ctr inactive | UBC13 confirm 85.3
COc1cccc(CNc2nc3cc(C(C)=C(C)C)sc3c(=O)n2C)c1	none (no result: SR-BI HDL uptake, UBC13 polyUb, SR-BI uptake up)
Cc1ccc2nc(N(CCCN(C)C)C(=O)c3ccc4c(c3)CCCC4)sc2c1	UBC13 polyUb 66 | Casp3 UBC13 ctr inactive | UBC13 confirm 69
COc1cc2nc(Nc3ccc(C)c(C)c3)nc(N)c2cc1OC	none
CC(C)CNC(=O)C(=O)NCC1OCCCN1S(=O)(=O)c1cccs1 (stereo not given)	none
O=C(C[n+]1ccc(CCSc2ccc(F)cc2)cc1)c1ccccc1	UBC13 polyUb 72.3 | Casp3 UBC13 ctr inactive | UBC13 confirm 124.2
COc1ccc(CCNC(=O)CN2CCN(Cc3ccccc3F)C2=O)cc1OC	none
CCNC(=S)N=Nc1c(O)[nH]c2ccc(C(C)C)cc12	UBC13 polyUb 90 | Casp3 UBC13 ctr inactive | UBC13 confirm 88
CCOc1ccc2nc(N(CCCN(C)C)C(=O)c3ccc(S(=O)(=O)N4CCCC4)cc3)sc2c1	none (no result: SR-BI uptake up)
O=C(Nc1ccc2c(c1)OCCO2)C(c1ccnc2ccccc12)N1CCC(Cc2ccccc2)CC1 (stereo not given)	none (no result: SR-BI HDL uptake, UBC13 polyUb, SR-BI uptake up)
COc1cc2nc(=S)n3[nH]c(CCn4c(C)nc5ccccc54)nc3c2cc1OC	none
O=C(Nc1nc(-c2ccc3c(c2)OCCO3)cs1)c1ccco1	none
Cc1cccc2cc3c(N)c(C#N)sc3nc12	none
Cc1ccccc1CNC(=O)c1ccc2sc([C@H]3C[C@H](O)[C@@H](CO)O3)nc2c1	none (no result: SR-BI HDL uptake, UBC13 polyUb, SR-BI uptake up)
C/C(CC(=O)NCc1ccccc1Cl)=N/NC(=O)c1ccccn1	none (no result: SR-BI HDL uptake, SR-BI uptake up)
CCC[C@@H](CN1CCC[C@H]1CN1C(N)=NC[C@H]1CC(C)C)N1C[C@@H]([C@H](C)CC)N(CCCC2CCCC2)C1=N	UBC13 polyUb 78.1 | Casp3 UBC13 ctr inactive | UBC13 confirm 83.2
COc1cc(CCCN2CCNC[C@H]2Cc2cccc3ccccc23)cc(OC)c1OC	none
COc1ccc2oc(C(=O)N3CCN(S(=O)(=O)c4ccc(F)cc4)CC3)c(C)c2c1	none
COC(=O)c1ccc(CNC(=O)COC(=O)c2cc(Cl)ccc2O)cc1	UBC13 polyUb 52 | Casp3 UBC13 ctr inactive | UBC13 confirm inactive
c1ccc(COc2ncnc3c2ncn3CCCNC2CCN(Cc3ccccc3)CC2)cc1	none (no result: SR-BI HDL uptake, UBC13 polyUb, SR-BI uptake up)
COc1ccc(-c2cc(C(F)(F)F)c3c(N)c(C(=O)NCCSC)sc3n2)cc1	none (not shown: Neddyl block)
CCC(C(=O)NC1CCCC1)N(Cc1ccccc1Cl)C(=O)c1snc(C(N)=O)c1N (stereo not given)	none (no result: SR-BI HDL uptake, SR-BI uptake up)
